Measurements reported in ChEMBL document CHEMBL4725354 (J Med Chem, 2020).

Key:
[1] = biological target: T1, Broad substrate specificity ATP-binding cassette transporter ABCG2 (Homo sapiens, UniProt Q9UNQ0); assay: Inhibition of human ABCG2 expressed in MDCK2 cells co-expressing GFP preincubated for 30 mins followed by Hoechst 33342 addition and measured every 60 sec for 120 mins by fluorescence assay; format: cell-based, MDCK-II
T1 sequence (Q9UNQ0 whole entry): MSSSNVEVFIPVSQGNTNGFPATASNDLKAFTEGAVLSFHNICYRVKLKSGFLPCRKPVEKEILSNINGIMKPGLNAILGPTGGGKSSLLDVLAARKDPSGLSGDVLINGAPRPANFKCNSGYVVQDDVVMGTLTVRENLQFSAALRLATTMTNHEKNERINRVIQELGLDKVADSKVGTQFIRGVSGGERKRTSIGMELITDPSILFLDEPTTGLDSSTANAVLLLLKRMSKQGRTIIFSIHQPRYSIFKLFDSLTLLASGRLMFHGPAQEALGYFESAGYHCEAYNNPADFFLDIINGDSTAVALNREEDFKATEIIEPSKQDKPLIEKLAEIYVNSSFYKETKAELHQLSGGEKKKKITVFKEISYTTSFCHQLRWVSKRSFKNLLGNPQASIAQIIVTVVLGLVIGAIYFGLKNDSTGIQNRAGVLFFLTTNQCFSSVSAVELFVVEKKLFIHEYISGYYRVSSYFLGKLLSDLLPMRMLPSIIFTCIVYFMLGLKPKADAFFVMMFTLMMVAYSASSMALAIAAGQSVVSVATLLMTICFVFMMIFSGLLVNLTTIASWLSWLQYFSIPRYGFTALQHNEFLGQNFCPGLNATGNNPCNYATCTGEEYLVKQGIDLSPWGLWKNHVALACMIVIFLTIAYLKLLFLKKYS
How it was run: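 MDCK II cells transfected with human ABCG2 cDNA C-terminally fused to GFP. Hoechst 33342 added at 1 µM final. Fluorescence (ex 355, em 460 nm) read every 60 s for 120 min. Steady-state means vs log concentration fitted by 3- or 4-parameter logistic to give IC50.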

[2] = biological target: T1, Broad substrate specificity ATP-binding cassette transporter ABCG2; assay: Inhibition of human ABCG2 expressed in MDCK2 cells co-expressing GFP preincubated for 15 mins followed by pheophorbideA addition and measured after 2 hrs by flow cytometric analysis; format: cell-based, MDCK-II
How it was run: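 Pheophorbide A added to 0.5 µM final and incubated 2 h. Read by flow cytometry (ex 488, em 695/50 nm); GFP expression checked at 525/30 nm. IC50 from 3- or 4-parameter logistic fit.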

MDCK-II [3] = assay: Cytotoxicity against MDCK2 cells assessed as reduction in cell viability at 10 uM after 72 hrs by MTT assay; format: cell-based, Canis lupus familiaris; conditions: dog
How it was run: (§1)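 Single-concentration screen at 10 µM in MDCK II BCRP and parental MDCK II cells. MTT assay, 72 h at 37 °C, 5% CO2. Viability referenced to culture medium (100%) and 10% DMSO (0%). Mean ± SEM of at least three independent experiments with duplicates.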

ABCG2 [4] = biological target: T2, ABCG2 (Homo sapiens, UniProt Q9UNQ0); assay: Inhibition of human ABCG2 expressed in MDCK2 cells co-expressing GFP preincubated for 15 mins followed by pheophorbideA addition and measured after 2 hrs by flow cytometric analysis relative to control; format: cell-based, MDCK-II; conditions: probe pheophorbide A, read-out: Imax
T2 sequence (Q9UNQ0 whole entry): T1 sequence (Q9UNQ0 whole entry)

ABCG2 [5] = biological target: T2, ABCG2; assay: Inhibition of human ABCG2 expressed in MDCK2 cells co-expressing GFP preincubated for 30 mins followed by Hoechst 33342 addition and measured every 60 sec for 120 mins by fluorescence assay relative to control; format: cell-based, MDCK-II; conditions: probe Hoechst 33342, read-out: Imax
How it was run: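 MDCK II cells transfected with human ABCG2 cDNA C-terminally fused to GFP. Steady-state means vs log concentration fitted by 3- or 4-parameter logistic to give IC50.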

MDCK-II [6] = assay: Cytotoxicity against MDCK2 cells over expressing human ABCG2 at 10 uM assessed as reduction in cell viability after 72 hrs by MTT assay; format: ADME, cell-based, Canis lupus familiaris; conditions: dog; how it was run: as §1
[7] = biological target: ATP-dependent translocase ABCB1 (Homo sapiens, UniProt P08183); assay: Inhibition of human ABCB1 expressed in A2780/ADR cells preincubated for 30 mins followed by calcein AM addition and measured every 60 secs for 60 mins by fluorescence assay; format: cell-based
Sequence of ATP-dependent translocase ABCB1 (P08183 whole entry): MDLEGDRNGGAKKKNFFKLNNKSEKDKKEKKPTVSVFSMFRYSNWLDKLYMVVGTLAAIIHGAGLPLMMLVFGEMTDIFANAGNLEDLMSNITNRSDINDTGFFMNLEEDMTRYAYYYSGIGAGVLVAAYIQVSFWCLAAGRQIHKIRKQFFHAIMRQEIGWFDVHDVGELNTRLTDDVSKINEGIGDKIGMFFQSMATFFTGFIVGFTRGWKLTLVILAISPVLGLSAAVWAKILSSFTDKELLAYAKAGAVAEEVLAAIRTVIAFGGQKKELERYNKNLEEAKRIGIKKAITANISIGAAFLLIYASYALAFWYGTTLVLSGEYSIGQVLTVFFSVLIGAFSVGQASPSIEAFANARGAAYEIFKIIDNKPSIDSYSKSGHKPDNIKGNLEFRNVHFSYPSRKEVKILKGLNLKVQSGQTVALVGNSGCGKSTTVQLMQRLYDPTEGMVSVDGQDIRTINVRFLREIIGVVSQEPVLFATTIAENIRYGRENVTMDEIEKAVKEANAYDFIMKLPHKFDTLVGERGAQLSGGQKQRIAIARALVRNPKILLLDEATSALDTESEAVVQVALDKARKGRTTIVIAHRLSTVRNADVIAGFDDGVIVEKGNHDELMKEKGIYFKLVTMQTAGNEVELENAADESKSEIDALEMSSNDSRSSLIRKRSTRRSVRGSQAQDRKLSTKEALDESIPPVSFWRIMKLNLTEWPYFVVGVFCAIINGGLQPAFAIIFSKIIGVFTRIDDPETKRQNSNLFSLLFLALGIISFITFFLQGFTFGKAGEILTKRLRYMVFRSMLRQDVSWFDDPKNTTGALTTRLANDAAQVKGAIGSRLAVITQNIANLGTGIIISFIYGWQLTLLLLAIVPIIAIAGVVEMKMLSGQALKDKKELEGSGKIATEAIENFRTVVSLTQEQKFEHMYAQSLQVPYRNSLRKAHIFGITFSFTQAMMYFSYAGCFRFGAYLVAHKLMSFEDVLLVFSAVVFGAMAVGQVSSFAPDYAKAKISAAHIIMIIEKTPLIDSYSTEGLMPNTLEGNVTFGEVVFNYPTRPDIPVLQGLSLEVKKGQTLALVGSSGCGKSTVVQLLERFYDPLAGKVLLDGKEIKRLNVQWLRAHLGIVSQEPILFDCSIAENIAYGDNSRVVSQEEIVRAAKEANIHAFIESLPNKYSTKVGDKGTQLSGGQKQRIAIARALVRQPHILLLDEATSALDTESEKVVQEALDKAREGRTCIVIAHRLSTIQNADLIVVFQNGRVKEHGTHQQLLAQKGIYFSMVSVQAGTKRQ
How it was run: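 ABCB1 in A2780/ADR cells (kept resistant by one passage in 1 µM doxorubicin every 10 passages). 30,000 cells per well in Krebs-HEPES buffer, preincubated 30 min at 37 °C with inhibitor. Calcein AM added from a 3.125 µM solution. Fluorescence (ex 485, em 520 nm) read every 60 s for 60 min. Initial linear slopes vs log concentration fitted to give IC50.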

[8] = Growth inhibition of MDCK2 cells after 72 hrs by MTT assay; format: cell-based, Canis lupus familiaris, MDCK-II; conditions: dog
How it was run: (§2)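 MTT viability assay. Compound dilutions in culture medium (3.2 to 1000 µM as prepared). About 2,000 cells per well, 72 h at 37 °C, 5% CO2. Culture medium set as 100% and 10% DMSO as 0% viability. MTT added for 1 h, formazan dissolved in DMSO, absorbance read at 570 nm with 690 nm background. GI50 from nonlinear regression of absorbance vs log concentration; at least three independent experiments, duplicates, mean ± SEM.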

[9] = Growth inhibition of MDCK2 cells over expressing human ABCG2 after 72 hrs by MTT assay; format: ADME, cell-based, Canis lupus familiaris, MDCK-II; conditions: dog, MDCK2 cells overexpressing human ABCG2; how it was run: as §2
ABCG2 [10] = assay: Therapeutic ratio of GI50 for Growth inhibition of MDCK2 cells over expressing human ABCG2 to IC50 for inhibition of human ABCG2 expressed in MDCK2 cells co-expressing GFP preincubated for 15 mins followed by pheophorbideA addition and measured after 2 hrs by flow cytometric analysis; format: toxicity, cell-based; conditions: dog, MDCK2 cells overexpressing human ABCG2, probe pheophorbide A; read-out: TI
ABCG2 [11] = assay: Therapeutic ratio of GI50 for Growth inhibition of MDCK2 cells over expressing human ABCG2 to IC50 for inhibition of human ABCG2 expressed in MDCK2 cells co-expressing GFP preincubated for 30 mins followed by Hoechst 33342 addition and measured every 60 sec for 120 mins by fluorescence assay; format: toxicity, cell-based; conditions: dog, MDCK2 cells overexpressing human ABCG2, probe Hoechst 33342; read-out: TI

## Cc1cc(Nc2cccc(F)c2)nc(-c2ccccc2)n1
[1]
  IC50: 1110 nM
[2]
  IC50: 776 nM
MDCK-II [3]
  Activity: Non-Toxic
ABCG2 [4]
  Emax at 2 h: 100%
ABCG2 [5]
  Emax at 2 h: 100%
MDCK-II [6]
  Activity: Non-Toxic

## Cc1cc(Nc2ccc(F)c([N+](=O)[O-])c2)nc(-c2ccccc2)n1
[1]
  IC50: 1010 nM
[2]
  IC50: 771 nM
MDCK-II [3]
  Activity: Non-Toxic
ABCG2 [4]
  Emax at 2 h: 100%
ABCG2 [5]
  Emax at 2 h: 100%
MDCK-II [6]
  Activity: Non-Toxic

## COc1ccc(Nc2cc(C)nc(-c3ccccc3)n2)cc1F
[1]
  IC50: 861 nM
[7]
  IC50: 8.99 µM
[2]
  IC50: 1310 nM
MDCK-II [3]
  Activity: Non-Toxic
ABCG2 [4]
  Emax at 2 h: 100%
ABCG2 [5]
  Emax at 2 h: 100%
MDCK-II [6]
  Activity: Non-Toxic

## Cc1cc(Nc2ccc3c(c2)C(=O)NC3=O)nc(-c2ccccc2)n1
[1]
  IC50: 253 nM
[7]
  IC50: 17.7 µM
[2]
  IC50: 416 nM
MDCK-II [3]
  Activity: Non-Toxic
ABCG2 [4]
  Emax at 2 h: 101%
ABCG2 [5]
  Emax at 2 h: 105%
MDCK-II [6]
  Activity: Non-Toxic

## C[S+](C)[O-] [DIMETHYL SULFOXIDE]
[8]
  GI50 at 72 h: 123 µM
[9]
  GI50 at 72 h: 137 µM

## Cc1cc(Nc2cccc([N+](=O)[O-])c2)nc(-c2ccccc2)n1
[1]
  IC50: 130 nM
[2]
  IC50: 146 nM
MDCK-II [3]
  Activity: Non-Toxic
ABCG2 [4]
  Emax at 2 h: 68%
ABCG2 [5]
  Emax at 2 h: 80%
MDCK-II [6]
  Activity: Non-Toxic

## Cc1cc(Nc2ccc3c(c2)OCCO3)nc(-c2ccccc2)n1
[1]
  IC50: 808 nM
[7]
  IC50: 13.1 µM
[2]
  IC50: 1630 nM
MDCK-II [3]
  Activity: Non-Toxic
ABCG2 [4]
  Emax at 2 h: 100%
ABCG2 [5]
  Emax at 2 h: 100%
MDCK-II [6]
  Activity: Non-Toxic

## Cc1cc(Nc2cccc(O)c2)nc(-c2ccccc2)n1
[1]
  IC50: 253 nM
[2]
  IC50: 516 nM
MDCK-II [3]
  Activity: Non-Toxic
ABCG2 [4]
  Emax at 2 h: 59%
ABCG2 [5]
  Emax at 2 h: 74%
MDCK-II [6]
  Activity: Non-Toxic

## Cc1cc(Nc2cccc(CO)c2)nc(-c2ccccc2)n1
[1]
  IC50: 4220 nM
[2]
  IC50: 2520 nM
MDCK-II [3]
  Activity: Non-Toxic
ABCG2 [4]
  Emax at 2 h: 100%
ABCG2 [5]
  Emax at 2 h: 100%
MDCK-II [6]
  Activity: Non-Toxic

## Cc1cc(Nc2ccc(CC#N)cc2)nc(-c2ccccc2)n1
[1]
  IC50: 2500 nM
[7]
  IC50: 16 µM
[2]
  IC50: 3620 nM
MDCK-II [3]
  Activity: Non-Toxic
ABCG2 [4]
  Emax at 2 h: 100%
ABCG2 [5]
  Emax at 2 h: 100%
MDCK-II [6]
  Activity: Non-Toxic

## Cc1cc(Nc2ccc(F)c(C#N)c2)nc(-c2ccccc2)n1
[1]
  IC50: 307 nM
[8]
  GI50 at 72 h: 102 µM
[9]
  GI50 at 72 h: 96.7 µM
[2]
  IC50: 86.1 nM
MDCK-II [3]
  Activity: Non-Toxic
ABCG2 [4]
  Emax at 2 h: 59%
ABCG2 [10]
  selectivity ratio at 2 h: 1120
ABCG2 [11]
  selectivity ratio: 315
ABCG2 [5]
  Emax at 2 h: 100%
MDCK-II [6]
  Activity: Non-Toxic

## Cc1cc(Nc2ccc(C#N)c(C(F)(F)F)c2)nc(-c2ccccc2)n1
[1]
  IC50: 69.3 nM
[8]
  GI50 at 72 h: 9.89 µM
[9]
  GI50 at 72 h: 9.57 µM
[2]
  IC50: 385 nM
MDCK-II [3]
  Activity: Toxic
ABCG2 [4]
  Emax at 2 h: 92%
ABCG2 [10]
  selectivity ratio at 2 h: 25
ABCG2 [11]
  selectivity ratio: 139
ABCG2 [5]
  Emax at 2 h: 114%
MDCK-II [6]
  Activity: Toxic

## COc1cccc(Nc2cc(C)nc(-c3ccccc3)n2)c1
[1]
  IC50: 271 nM
[7]
  IC50: 13.4 µM
[2]
  IC50: 503 nM
MDCK-II [3]
  Activity: Non-Toxic
ABCG2 [4]
  Emax at 2 h: 100%
ABCG2 [5]
  Emax at 2 h: 96%
MDCK-II [6]
  Activity: Non-Toxic

## Cc1cc(Nc2ccc([N+](=O)[O-])cc2)nc(-c2ccccc2)n1
[1]
  IC50: 52.2 nM
[8]
  GI50 at 72 h: 16.7 µM
[9]
  GI50 at 72 h: 17 µM
[7]
  IC50: 11.2 µM
[2]
  IC50: 156 nM
MDCK-II [3]
  Activity: Non-Toxic
ABCG2 [4]
  Emax at 2 h: 67%
ABCG2 [10]
  selectivity ratio at 2 h: 111
ABCG2 [11]
  selectivity ratio: 327
ABCG2 [5]
  Emax at 2 h: 79%
MDCK-II [6]
  Activity: Non-Toxic

## Cc1cc(Nc2ccc([N+](=O)[O-])c(Cl)c2)nc(-c2ccccc2)n1
[1]
  IC50: 58.9 nM
[2]
  IC50: 228 nM
MDCK-II [3]
  Activity: Non-Toxic
ABCG2 [4]
  Emax at 2 h: 86%
ABCG2 [5]
  Emax at 2 h: 76%
MDCK-II [6]
  Activity: Non-Toxic

## Cc1cc(Nc2ccc(C#N)c(Br)c2)nc(-c2ccccc2)n1
[1]
  IC50: 119 nM
[8]
  GI50 at 72 h: 188 µM
[9]
  GI50 at 72 h: 145 µM
[2]
  IC50: 59.4 nM
MDCK-II [3]
  Activity: Non-Toxic
ABCG2 [4]
  Emax at 2 h: 40%
ABCG2 [10]
  selectivity ratio at 2 h: 2440
ABCG2 [11]
  selectivity ratio: 1220
ABCG2 [5]
  Emax at 2 h: 90%
MDCK-II [6]
  Activity: Non-Toxic

## Cc1cc(Nc2ccc(C#N)c(C#N)c2)nc(-c2ccccc2)n1
[1]
  IC50: 188 nM
[2]
  IC50: 548 nM
MDCK-II [3]
  Activity: Non-Toxic
ABCG2 [4]
  Emax at 2 h: 100%
ABCG2 [5]
  Emax at 2 h: 117%
MDCK-II [6]
  Activity: Non-Toxic
